ChEMBL document CHEMBL3112537, “A novel series of 6-substituted 3-(pyrrolidin-1-ylmethyl)chromen-2-ones as selective monoamine oxidase (MAO) A inhibitors” (Eur J Med Chem, 2014)
pIC50: −log10 of the molar value.

Legend:
[1] = Metabolic stability in rat liver microsomes assessed as compound remaining at 5 uM after 60 mins by LC-MS/MS analysis; format: ADME; settings: read-out: Stability
Procedure, shortened: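 Incubation with rat liver microsomes, read as % of compound remaining after 60 min.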

[2] = test system: Rattus norvegicus; assay: In vivo inhibition of MAO-A in Sprague-Dawley rat assessed as 5-hydroxyindoleacetic acid in brain striatum at 100 umol/kg, sc after 1 hr by HPLC/EC analysis relative to control; format: functional; set-up: scale not given: the % may be the effect or the level left
Procedure, shortened: (§1)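 Freely moving rats dosed subcutaneously and sacrificed 1 h later. Striatal DOPAC, 3-MT and 5-HIAA were measured post mortem and expressed as % of saline control (n = 4). Significance was by Student's t-test, P < 0.05.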

[3] = test system: Rattus norvegicus; assay: In vivo inhibition of MAO-A in Sprague-Dawley rat assessed as 3-methoxytyramine level in brain striatum at 100 umol/kg, sc after 1 hr by HPLC/EC analysis relative to control; format: functional; set-up: scale not given: the % may be the effect or the level left; procedure, shortened: as §1
[4] = test system: Rattus norvegicus; assay: In vivo inhibition of MAO-A in Sprague-Dawley rat assessed as 3,4-dihydroxyphenylacetic acid level in brain striatum at 100 umol/kg, sc after 1 hr by HPLC/EC analysis relative to control; format: functional; set-up: scale not given: the % may be the effect or the level left; procedure, shortened: as §1
[5] = molecular target: D(2) dopamine receptor (Homo sapiens, UniProt P14416); assay: Antagonist activity at dopamine D2 receptor (unknown origin) expressed in HEK cells co-expressing Gqi5 assessed as inhibition of dopamine-induced effect by FLIPR assay; format: cell-based, HEK293
D(2) dopamine receptor, sequence (P14416 whole entry): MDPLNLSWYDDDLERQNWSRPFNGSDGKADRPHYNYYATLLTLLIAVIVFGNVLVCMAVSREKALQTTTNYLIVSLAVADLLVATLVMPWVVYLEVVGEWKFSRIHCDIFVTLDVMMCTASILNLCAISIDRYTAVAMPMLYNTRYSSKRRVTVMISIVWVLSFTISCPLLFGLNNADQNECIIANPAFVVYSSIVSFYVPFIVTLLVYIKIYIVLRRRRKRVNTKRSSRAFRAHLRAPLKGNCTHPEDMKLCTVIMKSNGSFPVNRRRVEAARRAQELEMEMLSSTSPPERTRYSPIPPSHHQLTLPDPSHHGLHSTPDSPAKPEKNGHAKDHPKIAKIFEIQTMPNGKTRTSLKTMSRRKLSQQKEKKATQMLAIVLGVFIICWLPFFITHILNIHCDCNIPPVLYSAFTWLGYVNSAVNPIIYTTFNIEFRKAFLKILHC

[6] = molecular target: T1, Amine oxidase [flavin-containing] B (Homo sapiens, UniProt P27338); assay: Inhibition of human recombinant MAO-B assessed as kynuramine oxidation to 4-hydroxyquinoline after 40 mins by LC-MS/MS analysis
T1 sequence (P27338 whole entry): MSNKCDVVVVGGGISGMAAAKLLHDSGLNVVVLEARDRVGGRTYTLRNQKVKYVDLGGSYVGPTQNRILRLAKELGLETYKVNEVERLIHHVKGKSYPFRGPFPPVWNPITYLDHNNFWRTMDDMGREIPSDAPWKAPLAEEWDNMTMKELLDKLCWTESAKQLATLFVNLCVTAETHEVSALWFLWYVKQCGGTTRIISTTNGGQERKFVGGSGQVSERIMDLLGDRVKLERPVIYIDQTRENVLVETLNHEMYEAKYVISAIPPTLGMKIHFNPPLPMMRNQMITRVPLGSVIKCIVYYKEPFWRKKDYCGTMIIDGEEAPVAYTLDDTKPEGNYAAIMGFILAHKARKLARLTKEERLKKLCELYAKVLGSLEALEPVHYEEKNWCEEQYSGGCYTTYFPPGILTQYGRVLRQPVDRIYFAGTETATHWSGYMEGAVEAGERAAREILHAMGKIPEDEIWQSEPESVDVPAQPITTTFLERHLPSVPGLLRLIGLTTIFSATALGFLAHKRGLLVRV
Procedure, shortened: (§2)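 Human MAO A and MAO B inhibition using kynuramine as a mixed substrate for both isoforms. IC50 is given as the mean ± SE of duplicate determinations.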

[7] = molecular target: T2, Amine oxidase [flavin-containing] A (Homo sapiens, UniProt P21397); assay: Inhibition of human recombinant MAO-A assessed as kynuramine oxidation to 4-hydroxyquinoline after 40 mins by LC-MS/MS analysis; procedure, shortened: as §2
T2 sequence (P21397 whole entry): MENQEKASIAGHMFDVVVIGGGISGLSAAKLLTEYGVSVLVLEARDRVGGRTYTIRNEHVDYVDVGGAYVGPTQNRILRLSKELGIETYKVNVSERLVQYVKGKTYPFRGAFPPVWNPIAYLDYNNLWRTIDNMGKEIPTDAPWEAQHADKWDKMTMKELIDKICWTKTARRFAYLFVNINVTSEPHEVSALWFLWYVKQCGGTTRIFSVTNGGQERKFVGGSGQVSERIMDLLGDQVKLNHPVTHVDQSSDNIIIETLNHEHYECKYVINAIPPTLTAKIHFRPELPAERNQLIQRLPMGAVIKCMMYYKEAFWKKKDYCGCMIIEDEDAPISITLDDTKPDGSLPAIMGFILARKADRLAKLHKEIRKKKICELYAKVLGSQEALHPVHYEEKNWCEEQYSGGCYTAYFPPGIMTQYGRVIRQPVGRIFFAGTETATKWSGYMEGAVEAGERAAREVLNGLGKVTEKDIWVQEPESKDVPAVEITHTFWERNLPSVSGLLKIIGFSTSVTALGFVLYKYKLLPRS

[8] = Aqueous solubility of the compound in saline solution; format: physicochemical
[9] = organism: Homo sapiens; assay: Selectivity index, ratio of IC50 for human recombinant MAO-B to IC50 for human recombinant MAO-A
Procedure, shortened: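 Selectivity index for MAO A = IC50(MAO B)/IC50(MAO A), with both human isoforms assayed against kynuramine substrate.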

[10] = test system: Rattus norvegicus; assay: In vivo inhibition of MAO-A in Sprague-Dawley rat assessed as 5-hydroxyindoleacetic acid in brain striatum at 80 umol/kg, sc after 1 hr by HPLC/EC analysis relative to control; format: functional; set-up: scale not given: the % may be the effect or the level left; procedure, shortened: as §1
[11] = test system: Rattus norvegicus; assay: In vivo inhibition of MAO-A in Sprague-Dawley rat assessed as 3-methoxytyramine level in brain striatum at 80 umol/kg, sc after 1 hr by HPLC/EC analysis relative to control; format: functional; set-up: scale not given: the % may be the effect or the level left; procedure, shortened: as §1
[12] = test system: Rattus norvegicus; assay: In vivo inhibition of MAO-A in Sprague-Dawley rat assessed as 3,4-dihydroxyphenylacetic acid level in brain striatum at 80 umol/kg, sc after 1 hr by HPLC/EC analysis relative to control; format: functional; set-up: scale not given: the % may be the effect or the level left; procedure, shortened: as §1

SMILES	pIC50 [5]	pIC50 [6]	pIC50 [7]	solubility [8] [µg/mL]	Ratio IC50 [9]	other results
CCCNCc1cc2ccccc2oc1=O	< 4.52	4.21	4.77	–	–	remaining at 1 h, 5 µM [1]: 0%; Activity [2]: 116%; Activity [3]: 89%; Activity [4]: 70%
O=c1oc2ccc([N+](=O)[O-])cc2cc1CN1CCCC1	< 4.52	< 4.00	< 4.00	–	–	Activity [2]: 118%; Activity [3]: 75%; Activity [4]: 105%
COc1ccc2oc(=O)c(CN3CCCC3)cc2c1	< 4.52	< 4.00	5.35	–	–	Activity [2]: 90%; Activity [3]: 129%; Activity [4]: 65%
Cl.Nc1ccc2oc(=O)c(CN3CCCC3)cc2c1	–	–	–	> 5000	–	–
O=c1oc2ccc(OCc3ccccc3)cc2cc1CN1CCCC1	–	< 4.00	< 4.00	–	–	–
N[C@@H]1C[C@H]1c1ccccc1.N[C@H]1C[C@@H]1c1ccccc1	–	–	–	–	1	–
Br.O=c1oc2ccc(O)cc2cc1CN1CCCC1	–	–	–	> 5000	–	–
CCCNCc1cc2ccccc2oc1=O.Cl	–	–	–	> 5000	–	–
CCCCOc1ccc2oc(=O)c(CNCC)cc2c1	–	5.13	5.71	–	3.7	–
O=c1oc2ccc(O)cc2cc1CN1CCCC1 [listing 1 of 2 here]	–	–	–	–	> 68	–
O=c1oc2ccc(O)cc2cc1CN1CCCC1 [listing 2 of 2 here]	–	< 4.00	5.84	–	–	Activity [10]: 86%; Activity [11]: 126%; Activity [12]: 47%
O=c1oc2ccc(OC(F)(F)F)cc2cc1CN1CCCC1	< 4.59	< 4.00	5.37	–	> 23.5	remaining at 1 h, 5 µM [1]: 3%
Cl.O=c1oc2ccccc2cc1CN1CCCC1	–	–	–	> 5000	–	–
